Assays:
Type in all cases: functional, cell-based
[1] = system: HT-29; assay: Cytotoxicity against human HT-29 cells by SRB staining-based fluorescence cytometry
Procedure, shortened: (§1)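 Cytotoxicity assay run with camptothecin as the reference anticancer standard.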

[2] = system: MCF7; assay: Cytotoxicity against human MCF7 cells by SRB staining-based fluorescence cytometry; procedure, shortened: as §1
[3] = system: KB; assay: Cytotoxicity against human KB cells by SRB staining-based fluorescence cytometry; procedure, shortened: as §1
[4] = system: HeLa; assay: Cytotoxicity against human HeLa cells by SRB staining-based fluorescence cytometry; procedure, shortened: as §1
[5] = Homo sapiens, HT-29, read-out: IC50
[6] = Homo sapiens, MCF7, read-out: IC50
[7] = Homo sapiens, KB, read-out: IC50
[8] = Homo sapiens, HeLa, read-out: IC50

Row | Structure (SMILES) | IC50 [1, 5] [µM] | IC50 [2, 6] [µM] | IC50 [3, 7] [µM] | IC50 [4, 8] [µM] | IC50 ([1]; ht-29) | IC50 ([2]; mcf7) | IC50 ([3]; kb) | IC50 ([4]; hela)
1 | CC[C@@]1(O)C(=O)OCc2c1cc1n(c2=O)Cc2cc3ccccc3nc2-1 [CAMPTOTHECIN] | 1.22 | 1.22 | 1.22 | 1.22 | – | – | – | –
2 | COc1ccc2c(c1C/C=C(\C)CCC=C(C)C)OC[C@@H]1c3cc4c(cc3O[C@H]21)OCO4 [NUTIDUCOL] | – | – | – | – | Not Active | Not Active | Not Active | Not Active
3 | O=C1C=C[C@](O)(C/C=C/c2ccccc2)CC1 [(1'R)-CANDENATENIN B] | 19.7 | 54.4 | 83.7 | 55.7 | – | – | – | –
4 | CC(C)=CCC/C(C)=C/Cc1c(O)cc(O)c2c1O[C@H](c1ccc(O)cc1)CC2=O [SOPHORAFLAVANONE A] | – | – | – | – | Not Active | Not Active | Not Active | Not Active
5 | COc1ccccc1/C=C/C[C@@]1(O)C=CC(=O)CC1 | 17.8 | 48.8 | 70.9 | 54.2 | – | – | – | –
6 | COc1ccc2c(c1O)OC[C@@H]1c3cc4c(cc3O[C@H]21)OCO4 | – | – | – | – | Not Active | Not Active | Not Active | Not Active
7 | CO[C@H]1CC(=O)CC[C@@]1(O)C/C=C/c1ccccc1 | 48.1 | 44.1 | 85 | 53.1 | – | – | – | –
8 | COc1ccc([C@@H]2COc3c(ccc(O)c3C/C=C(\C)CCC=C(C)C)C2)cc1 | – | – | – | – | Not Active | Not Active | Not Active | Not Active
9 | COc1cc(O)c2c(c1)O[C@H](c1ccccc1)[C@@H](O)C2=O | 46.5 | 49.3 | 73.8 | 79 | – | – | – | –
10 | COc1c(O)ccc([C@@H]2C=Cc3cc(O)ccc3O2)c1OC | – | – | – | – | Not Active | Not Active | Not Active | Not Active
11 | COc1ccc(/C=C/Cc2ccc(O)c(OC)c2OC)cc1O [CANDENATENIN A] | 41.1 | 74.3 | 42.7 | 79 | – | – | – | –
